Compound activity deposited in PubChem by Johns Hopkins Ion Channel Center.
Most compounds without a hit are left out; they make up all but 3.5% or so of the library.
RGS4 inh = RGS4 inhibitors, primary screen, cell-based, HEK293 M3R inducible RGS4, calcium flux | Regulator of G-protein signaling 4 (Homo sapiens), P49798 | Fluo-4 calcium flux; hits give high values; triggered by carbachol at its EC20 | B-score at 10 µM | 0.45% of 310,000 active | AID 463165, 2010;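 active means B-score, a plate-corrected calcium signal, over three deviations above library mean, with baseline fluorescence within five deviations of library mean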;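 further: RGS4 expression induced by doxycycline in cells with stable M3 receptor; B-score is computed from the integrated fluorescence ratio over baseline after carbachol; higher B-score means a larger calcium signal and so more RGS4 inhibition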
Target sequence (P49798 whole entry, looked up): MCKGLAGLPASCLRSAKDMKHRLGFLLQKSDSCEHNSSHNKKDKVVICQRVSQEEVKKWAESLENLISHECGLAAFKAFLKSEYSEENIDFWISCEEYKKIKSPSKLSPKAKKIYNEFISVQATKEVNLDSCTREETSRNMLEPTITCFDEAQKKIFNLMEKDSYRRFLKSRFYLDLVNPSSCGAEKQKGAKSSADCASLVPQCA
RGS4 act = RGS4 potentiators or activators, primary screen, cell-based, HEK293 M3R inducible RGS4, calcium flux; carbachol calcium flux Fluo4; hits give low values; B-score at 10 µM; 0.92% of 310,000 active; AID 463111, 2010;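 active means B-score of the integrated calcium signal more than 4 SD below the library mean, with starting fluorescence not abnormally high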;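 further: negative B-score means reduced calcium response which marks RGS4 activation or potentiation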
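Reagent: ECmax carbachol challenge; Test system: M3R-expressing HEK293 line, RGS4 induced by doxycycline; Schedule: overnight RGS4 induction, 30 min dye load 37 °C, 20 min compound RT; Detection: calcium dye Fluo4 fluorescence; Read-out: Agonist-evoked peak-minus-minimum fluorescence over baseline, integrated ratio, B score.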
MrgX1 ag = agonists of human MrgX1 receptor, primary screen, HEK293 cells, Fluo-4 calcium flux; Mas-related G-protein coupled receptor member X1 (Homo sapiens), Q96LB2; Fluo-4 calcium fluorescence, agonist mode; hits give high values; B-score at 10 µM; 0.44% of 310,000 active; AID 588627, 2011;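 active means calcium response B-score plate-corrected fluorescence ratio at least 3 library SD, with starting fluorescence B-score inside 5 SD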
Target sequence (Q96LB2 whole entry, looked up): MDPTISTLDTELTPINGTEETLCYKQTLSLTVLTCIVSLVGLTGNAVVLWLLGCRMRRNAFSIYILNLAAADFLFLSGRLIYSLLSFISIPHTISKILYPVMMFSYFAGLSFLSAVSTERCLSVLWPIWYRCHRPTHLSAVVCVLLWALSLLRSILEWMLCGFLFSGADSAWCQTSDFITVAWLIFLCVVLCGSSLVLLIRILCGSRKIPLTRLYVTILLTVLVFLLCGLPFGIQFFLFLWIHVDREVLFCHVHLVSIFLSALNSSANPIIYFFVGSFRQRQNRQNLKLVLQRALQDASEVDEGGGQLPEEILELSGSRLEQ
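times = overnight plating, then 30 min 37 °C plus 30 min room-temperature dye loading | assay system = stable human MrgX1 HEK293 cell line | input = fifteen thousand cells per well | signal = kinetic calcium dye fluorescence, Fluo-4 NW | dosing = compound delivered in addition one of three | read-out = B-scored fluorescence response ratio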
MrgX1 allo act = positive allosteric modulators of MrgX1, primary screen, HEK293 cells, Fluo-4 calcium flux | AID 588675, 2011 | Mas-related G-protein coupled receptor member X1 (Homo sapiens), Q96LB2 | FDSS; hits give high values | 0.63% of 310,000 active | B-score at 10 µM;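 active means plate-corrected calcium response at least 3 library SD above typical, normal starting fluorescence, not activating the receptor alone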;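 further: compound read alongside a low EC10 to EC30 dose of BAM8-22 agonist; peak minus trough fluorescence over baseline measured at the second addition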
MrgX1 antagonist = antagonists of human MrgX1 receptor, primary screen, HEK293 cells, Fluo-4 calcium flux; Mas-related G-protein coupled receptor member X1 (Homo sapiens), Q96LB2; BAM8-22 antagonism; hits give low values; B-score at 10 µM; 1.3% of 310,000 active; AID 588676, 2011;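 active means calcium-response B-score plate-corrected more than 3 library SD below zero, starting fluorescence within 5 deviations, no agonist response on first addition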;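 further: peak minus trough fluorescence over baseline after final BAM8-22 challenge near maximal dose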
* hit, by the source's call.

`O=C(NCc1cccc(C(F)(F)F)c1)C1CC(c2c(Cl)cccc2Cl)=NO1` (stereo not drawn) gave RGS4 inh inactive, RGS4 act inactive, MrgX1 ag inactive, MrgX1 allo act inactive and MrgX1 antagonist inactive.
For Cc1ccc(NS(=O)(=O)c2ccc(-n3cccn3)cc2)nc1 the results were RGS4 inh inactive, RGS4 act inactive, MrgX1 ag inactive, MrgX1 allo act inactive and MrgX1 antagonist inactive.
For Cc1ccc(C(=O)c2ccc([N+](=O)[O-])cc2)cc1 the results were RGS4 inh inactive, RGS4 act inactive, MrgX1 ag inactive, MrgX1 allo act inactive and MrgX1 antagonist inactive.
Screening O=C(/C=C/c1ccco1)NC(=S)Nc1nc(-c2ccc3ccccc3c2)cs1 returned RGS4 inh inactive, RGS4 act inactive, MrgX1 ag inactive, MrgX1 allo act inactive and MrgX1 antagonist -6.6*.
CC1=C(C#N)c2nc(N)c(C#N)c(C)c2/C1=C\c1ccc(OCC(=O)O)c(Cl)c1 was read as RGS4 inh inactive, RGS4 act inactive, MrgX1 ag inactive, MrgX1 allo act inactive and MrgX1 antagonist -5.4*.
Screening Cc1ccc(C(=O)Nc2ncc([N+](=O)[O-])s2)cc1 returned RGS4 inh inactive, RGS4 act inactive, MrgX1 ag inactive, MrgX1 allo act inactive and MrgX1 antagonist -4.5*.
Screening O=C(NCc1ccccc1)C1CC(=O)N(c2ccc(OCC(=O)N3CCOCC3)cc2)C1 (stereo not drawn) returned RGS4 inh inactive, RGS4 act inactive, MrgX1 ag inactive, MrgX1 allo act inactive and MrgX1 antagonist inactive.
Screening Cc1[nH]n(-c2ccc([N+](=O)[O-])cc2)c(=O)c1C=NCCN1CCN(C(=O)c2cccc(F)c2)CC1 returned RGS4 inh inactive, RGS4 act inactive, MrgX1 ag inactive, MrgX1 allo act inactive and MrgX1 antagonist inactive.
For Cc1cc(N/N=C\c2ccccc2)nc(-c2ccccc2O)n1 the results were RGS4 inh inactive, RGS4 act -7.6*, MrgX1 ag inactive, MrgX1 allo act inactive and MrgX1 antagonist inactive.
For CCCC[C@H]1COCCS(=O)(=O)N1Cc1ccc(Br)cc1 the results were RGS4 inh inactive, RGS4 act -7.1*, MrgX1 ag inactive, MrgX1 allo act inactive and MrgX1 antagonist inactive.
`Cc1c([N+](=O)[O-])c(C/C=N/O)nn1C` gave RGS4 inh inactive and RGS4 act inactive.
CSc1ccc(C(=O)N2CCC(CCC(=O)NCc3ccc(F)cc3)CC2)cc1 was read as RGS4 inh inactive and RGS4 act inactive.
COc1cc(C(=O)N(C)CCOc2ccccc2)ccc1OCC(=O)Nc1cccc(C(F)(F)F)c1 was read as RGS4 inh inactive, RGS4 act inactive, MrgX1 ag inactive, MrgX1 allo act inactive and MrgX1 antagonist inactive.
For O=C(COc1ccccc1)NNC(=S)NC(=O)c1ccccc1 the results were RGS4 inh inactive, RGS4 act inactive, MrgX1 ag inactive, MrgX1 allo act inactive and MrgX1 antagonist inactive.
`CCN(C(=O)CSc1nnc(NC2CCCCC2)s1)C1CCS(=O)(=O)C1` (stereo not drawn) gave RGS4 inh inactive, RGS4 act inactive, MrgX1 ag inactive, MrgX1 allo act inactive and MrgX1 antagonist inactive.
CNc1nc(C)cc(C)c1S(=O)(=O)c1ccc(C)cc1 was read as RGS4 inh inactive, RGS4 act inactive, MrgX1 ag inactive, MrgX1 allo act inactive and MrgX1 antagonist inactive.
For COc1cc(/C=C2/CC/C(=C/c3ccc(O)c(OC)c3)C2=O)ccc1O the results were RGS4 inh inactive, RGS4 act inactive, MrgX1 ag 58*, MrgX1 allo act inactive and MrgX1 antagonist inactive.
`O=C1NC(=S)S/C1=C1\Sc2ccccc2N1CCCS(=O)(=O)O` gave RGS4 inh inactive, RGS4 act inactive, MrgX1 ag inactive, MrgX1 allo act inactive and MrgX1 antagonist -4.8*.
Screening COc1cccc(N(CC(=O)NCCSCc2ccco2)S(=O)(=O)c2ccccc2)c1 returned RGS4 inh inactive, RGS4 act inactive, MrgX1 ag inactive, MrgX1 allo act 7.2* and MrgX1 antagonist inactive.
CCN(CC)c1ccc(N=Cc2cc(Br)ccc2O)cc1 was read as RGS4 inh inactive, RGS4 act inactive, MrgX1 ag inactive, MrgX1 allo act inactive and MrgX1 antagonist inactive.
`OCCN1CCN(C2Cc3cc(Cl)ccc3Sc3ccc(Cl)cc32)CC1` (stereo not drawn) (tested in a mixture with another compound) gave RGS4 inh inactive, RGS4 act inactive, MrgX1 ag inactive, MrgX1 allo act inactive and MrgX1 antagonist inactive.
For Cc1cc(OCC(=O)NCC(c2cccs2)N2CCOCC2)ccc1C(C)C (stereo not drawn) the results were RGS4 inh inactive, RGS4 act inactive, MrgX1 ag inactive, MrgX1 allo act inactive and MrgX1 antagonist inactive.
Screening Nc1c(/C=C2\C=Nc3ccccc32)c(=O)nc2sc(CC(=O)N3CCOCC3)nn12 returned RGS4 inh inactive, RGS4 act inactive, MrgX1 ag inactive, MrgX1 allo act 10* and MrgX1 antagonist inactive.
For Cc1c(N=Cc2ccc(O)c(Br)c2)cccc1[N+](=O)[O-] the results were RGS4 inh inactive, RGS4 act inactive, MrgX1 ag inactive, MrgX1 allo act inactive and MrgX1 antagonist inactive.
For Cc1cccc(N2CCN(C(=O)c3ccc(-n4cncn4)c([N+](=O)[O-])c3)CC2)c1C the results were RGS4 inh inactive, RGS4 act inactive, MrgX1 ag inactive, MrgX1 allo act inactive and MrgX1 antagonist -4.9*.
`COc1ccc(C(=O)N/N=C/c2sc(N3CCOCC3)nc2-c2ccccc2)cc1OC` gave RGS4 inh inactive, RGS4 act inactive, MrgX1 ag inactive, MrgX1 allo act inactive and MrgX1 antagonist inactive.
For CN1[C@@H]2CC[C@H]1CC(OC(=O)C(CO)c1ccccc1)C2 (stereo partly drawn) the results were RGS4 inh inactive, RGS4 act -7*, MrgX1 ag inactive, MrgX1 allo act inactive and MrgX1 antagonist inactive.
Cc1ccccc1SCC(=O)Nc1cc(C(F)(F)F)ccc1N1CCOCC1 was read as RGS4 inh inactive, RGS4 act inactive, MrgX1 ag inactive, MrgX1 allo act 11* and MrgX1 antagonist inactive.
For O=C(COC(=O)c1ccc(O)cc1)Nc1cccc(S(=O)(=O)N2CCCCC2)c1 the results were RGS4 inh inactive, RGS4 act inactive, MrgX1 ag inactive, MrgX1 allo act inactive and MrgX1 antagonist inactive.
